Results as given in article PMC4788533 (Investigational new drugs, 2015).

Legend:
[1] = solid formulation, orally twice daily; cited from earlier work
[2] = Selumetinib plasma pharmacokinetics; type: in vivo, human; conditions: for Log (Cmax (ng/mL) – dose normalized) / Log(AUC 0-∞ (ng/mL × hr) – dose normalized): mean ± SD; for half-life: T ½
Method in brief: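 Patients with refractory solid tumours or KRAS-mutant CRC took oral MEK inhibitor capsules fasting, with the morning dose ≥1 h before the anti-EGFR antibody (400 mg/m2 IV load, then 250 mg/m2 weekly; 28-day cycles). EDTA plasma was drawn at baseline and 0.5–12 h post-dose on C1D1, and assayed by validated LC-MS/MS (LOD 3.91 ng/ml). Analysis was noncompartmental. Dose levels 1–2 were pooled.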

[3] = type: in vivo, human; conditions: PO BID, with cetuximab 250 mg/m^2 weekly following a 400 mg/m^2 load
ERK phosphorylation = conditions: peripheral blood mononuclear cells and tumor biopsies; cited from earlier work
[4] = day 1 of cycle 1, dose level 1 (selumetinib 50mg), N=6, mean ± SD
[5] = day 1 of cycle 1, dose level 1 and 2 combined (N=10)
[6] = day 1 of cycle 1, dose level 2 (selumetinib 50mg), N=4, mean ± SD
[7] = day 1 of cycle 1, dose level 3 incl. expansion cohort (N=22)
[8] = human, plasma, oral, 50 mg, day 1 of cycle 1, dose level 1 (selumetinib 50mg), N=6, mean ± SD
[9] = human, plasma, oral, 50 mg, day 1 of cycle 1, dose level 2 (selumetinib 50mg), N=4, mean ± SD

Cn1cnc2c(F)c(Nc3ccc(Br)cc3Cl)c(C(=O)NOCCO)cc21 [selumetinib]
maximum tolerated dose (MTD) of selumetinib, single agent [1]: 75 mg | Cl/F [2, 4]: 23.9 ± 5.48 L/h | V/F [2, 4]: 76.9 ± 18.1 L | Log (Cmax (ng/mL) – dose normalized) [2, 5]: 3.19 ± 0.23 | Log(AUC 0-∞ (ng/mL × hr) – dose normalized) [2, 5]: 4.23 ± 0.17 | Cmax ([2]; day 1 of cycle 1, dose level 2 (selumetinib 50mg), N=4, geometric mean (CV)): 1143 (CV 0.28) ng/mL | Cl/F [2, 6]: 21.0 ± 2.53 L/h | V/F [2, 6]: 70.4 ± 19.7 L | Log (Cmax (ng/mL) – dose normalized) [2, 7]: 3.00 ± 0.43 | Log(AUC 0-∞ (ng/mL × hr) – dose normalized) [2, 7]: 4.24 ± 0.54 | AUC ([2]; human, plasma, oral): 3210 to 5200 ng·h/mL | AUC(0-inf) ([2]; human, plasma, oral, 50 mg, day 1 of cycle 1, dose level 1 (selumetinib 50mg), N=6, geometric mean (CV)): 3210 ng·h/mL | AUC(0-inf) ([2]; human, plasma, oral, 50 mg, day 1 of cycle 1, dose level 1 and 2 combined (50mg dose, N=10), geometric mean (CV)): 3450 ng·h/mL | AUC(0-inf) ([2]; human, plasma, oral, 50 mg, day 1 of cycle 1, dose level 2 (selumetinib 50mg), N=4, geometric mean (CV)): 3610 ng·h/mL | Cmax ([2]; human, plasma, oral, 50 mg, Cmax, day 1 of cycle 1, dose level 1 (selumetinib 50mg), N=6, geometric mean (CV)): 1320 ng/mL | half-life [2, 8]: 2.28 ± 0.55 h | half-life [2, 9]: 2.31 ± 0.55 h | Tmax [2, 8]: 1.13 ± 0.25 h | Tmax [2, 9]: 1.92 ± 1.28 h | maximum tolerated dose of the combination, selumetinib part [3]: 75 mg | ERK phosphorylation following selumetinib treatment (ERK phosphorylation): Inhibition of ERK phosphorylation was observed
